ChEMBL document CHEMBL1146122, “Neuropeptide Y (NPY) Y4 receptor selective agonists based on NPY(32-36): development of an anorectic Y4 receptor selective agonist with picomolar affinity” (J Med Chem, 2006)
Non-standard residues stand in square brackets, D forms with d. Residues, ends and D or L forms follow the SMILES beside them. Nva = CCC[C@H](N)C(=O)O

What was measured:
[1] = biological target: T1, Neuropeptide Y receptor type 2 (Homo sapiens, UniProt P49146); test: Agonist activity at human NPY2 receptor in CHO cells by inhibition of forskolin-stimulated cAMP synthesis; type: functional, cell-based
T1 sequence (P49146 whole entry): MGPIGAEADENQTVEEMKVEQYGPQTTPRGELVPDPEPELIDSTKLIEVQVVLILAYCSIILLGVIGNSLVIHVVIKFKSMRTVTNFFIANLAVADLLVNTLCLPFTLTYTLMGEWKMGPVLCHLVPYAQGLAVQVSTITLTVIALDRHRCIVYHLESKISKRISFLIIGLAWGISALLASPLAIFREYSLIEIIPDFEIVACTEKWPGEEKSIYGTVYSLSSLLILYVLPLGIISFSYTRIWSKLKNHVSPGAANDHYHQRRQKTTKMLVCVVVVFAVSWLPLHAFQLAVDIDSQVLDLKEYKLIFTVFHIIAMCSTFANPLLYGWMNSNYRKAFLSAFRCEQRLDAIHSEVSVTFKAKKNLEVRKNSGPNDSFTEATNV
Summary of the method: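 Whole-cell cAMP: Y1 in HEK293 cells; Y2, Y4 and Y5 in CHO cells; 30,000 cells/well grown 48 h. Cells preincubated 20 min at 37 °C in HBSS with 10 mM HEPES pH 7.4, 0.2% BSA, 4 mM MgCl2 and 1 mM IBMX. Then 10 min at 37 °C with forskolin (2.5 µM CHO; 5.0 µM HEK293) plus graded peptide. Ethanol lysis, 125I-cAMP flashplate readout. Triplicate points, ≥3 repeats, nonlinear regression.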

[2] = biological target: T1, Neuropeptide Y receptor type 2; test: Displacement of […] from human NPY2 receptor expressed in CHO cells; type: cell-based
Summary of the method: (§1)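 Competition binding on membranes (5-10 µg protein) from CHO cells stably expressing human Y1, Y2 or rat-human hybrid Y5 receptors. Radioligand 0.2 nM 125I-PYY, incubated with a range of peptide concentrations in 50 mM HEPES pH 7.3, 0.1% BSA, 2.5 mM CaCl2 and 1 mM MgCl2 for 90 min at room temperature. Bound ligand separated on PEI-treated glass fibre filters, washed with PBS and γ-counted. 1 µM NPY defined nonspecific binding. Duplicate points, three experiments, nonlinear regression.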

[3] = Selectivity for human NPY4 over rat-human hybrid NPY5 receptor
[4] = biological target: T2, Neuropeptide Y receptor type 4 (Homo sapiens, UniProt P50391); test: Agonist activity at human NPY4 receptor in CHO cells by inhibition of forskolin-stimulated cAMP synthesis
[5] = species on record: Homo sapiens; test: Selectivity for human NPY4 over NPY1 receptor
[6] = species on record: Homo sapiens; test: Selectivity for human NPY4 over NPY2 receptor
[7] = biological target: T2, Neuropeptide Y receptor type 4; test: Displacement of [125I]hPP from human NPY4 receptor expressed in CHO cells; type: cell-based
Summary of the method: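 Y4 binding used membranes from CHO cells stably expressing cloned human Y4, with 125I-PP as radioligand. Competing peptides were tested over a range of concentrations in 50 mM HEPES pH 7.3, 0.1% BSA, 2.5 mM CaCl2 and 1 mM MgCl2 for 90 min at room temperature. Separation was by filtration and γ-counting. Nonspecific binding was taken with 1 µM PP. Duplicate points, three experiments, nonlinear regression.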

[8] = biological target: T3, Neuropeptide Y receptor type 1 (Homo sapiens, UniProt P25929); test: Displacement of […] from human NPY1 receptor expressed in CHO cells; type: cell-based; summary of the method: as §1
T3 sequence (P25929 whole entry): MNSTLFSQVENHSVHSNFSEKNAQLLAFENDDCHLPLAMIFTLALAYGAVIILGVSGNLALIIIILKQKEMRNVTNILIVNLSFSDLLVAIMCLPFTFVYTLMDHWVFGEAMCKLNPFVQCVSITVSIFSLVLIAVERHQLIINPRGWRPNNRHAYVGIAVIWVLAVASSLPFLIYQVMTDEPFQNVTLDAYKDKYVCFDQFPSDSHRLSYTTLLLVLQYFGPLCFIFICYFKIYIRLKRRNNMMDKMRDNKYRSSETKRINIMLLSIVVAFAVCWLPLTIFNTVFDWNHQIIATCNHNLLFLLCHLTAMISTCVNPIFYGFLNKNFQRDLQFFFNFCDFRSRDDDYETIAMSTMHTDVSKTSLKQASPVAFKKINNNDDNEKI

[9] = Displacement of […] from rat-human hybrid NPY5 receptor expressed in CHO cells; type: cell-based; summary of the method: as §1

T2 sequence (P50391 whole entry): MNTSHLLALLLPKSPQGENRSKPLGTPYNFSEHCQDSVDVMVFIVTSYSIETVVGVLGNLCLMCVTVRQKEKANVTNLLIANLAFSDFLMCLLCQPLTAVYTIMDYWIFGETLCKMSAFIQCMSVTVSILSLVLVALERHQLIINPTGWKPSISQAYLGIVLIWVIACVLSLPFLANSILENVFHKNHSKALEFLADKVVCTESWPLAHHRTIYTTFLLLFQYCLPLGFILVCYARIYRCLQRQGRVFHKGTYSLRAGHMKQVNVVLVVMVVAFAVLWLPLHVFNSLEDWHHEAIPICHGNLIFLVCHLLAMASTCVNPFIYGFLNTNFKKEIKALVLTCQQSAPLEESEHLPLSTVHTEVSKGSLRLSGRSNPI

EC50 [1]: 1180 nM | Ki [2]: 50 nM | Selectivity ratio [3]: 40 | EC50 [4]: 230 nM | Selectivity ratio [5]: 10 | Selectivity ratio [6]: 14 | Ki [7]: 3.9 nM | Ki [8]: 30 nM
Structure (SMILES): CCC[C@H](NC(=O)[C@H](CCCN=C(N)N)NC(=O)[C@H](Cc1c[nH]c2ccccc12)NC(=O)[C@H](Cc1ccc(O)cc1)NC(=O)[C@H](CCCN=C(N)N)NC(=O)[C@H](CCC)NC(=O)[C@H](CCCN=C(N)N)NC(=O)[C@H](Cc1c[nH]c2ccccc12)NC(=O)[C@H](Cc1ccc(O)cc1)NC(=O)[C@H](CCCN=C(N)N)NC(=O)[C@H](CCC)NC(=O)[C@H](CCCN=C(N)N)NC(=O)[C@@H](N)Cc1c[nH]c2ccccc12)C(=O)N[C@@H](CCCN=C(N)N)C(=O)N[C@@H](Cc1ccc(O)cc1)C(N)=O (H-WR[Nva]RYWR[Nva]RYWR[Nva]RY-NH2)
Ki [9]: 160 nM
